Key:
Assay type in all cases: functional
Rattus norvegicus [1] = assay: Antiinflammatory activity against carrageenan induced rat paw edema (CPE), dosed orally
Procedure, shortened: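 Male Sprague–Dawley rats (150 ± 10 g), five per group. Compound or vehicle given orally in 0.5% methylcellulose 1 h before subplantar injection of 0.1 mL 1% carrageenan in saline into the right hind paw. Paw volume measured by mercury displacement before dosing and 3 h after carrageenan; the difference is the edema volume. ANOVA with Dunnett's t test.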

Rattus norvegicus [2] = assay: Antiinflammatory activity against D-adjuvant arthritis in injected rat paw at the dose of 50 mg/kg by oral administration
Rattus norvegicus [3] = species: Rattus norvegicus; assay: Antiinflammatory activity in D-adjuvant induced arthritis in rat measured by the change in body weight; design: concentration or dose not given beside the values
Rattus norvegicus [4] = assay: Antiinflammatory activity against D-adjuvant arthritis in uninjected rat paw at the dose of 50 mg/kg by oral administration
Procedure, shortened: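 Rat developing adjuvant arthritis screen with oral dosing on a prophylactic protocol. Percent change in body weight versus untreated animals was recorded as a preliminary toxicity sign. Significance was assessed against controls by two-tailed Student's t test, p < 0.05.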

## CN(C)CC(=O)Nc1nc2cc3nc(NC(=O)CN(C)C)sc3cc2s1
Rattus norvegicus [1]
  Inhibition: 8%
Rattus norvegicus [2]
  inhibition in vivo at 50 mg/kg: 1%
Rattus norvegicus [3]
  Activity: -37%
Rattus norvegicus [4]
  inhibition in vivo at 50 mg/kg: 81%

## CC1CCCCN1CC(=O)Nc1nc2cc3nc(NC(=O)CN4CCCCC4C)sc3cc2s1 (centres undefined)
Rattus norvegicus [1]
  Inhibition: 0%
Rattus norvegicus [2]
  inhibition in vivo at 50 mg/kg: 41%
Rattus norvegicus [3]
  Activity: 6%
Rattus norvegicus [4]
  inhibition in vivo at 50 mg/kg: 82%

## CCOC(=O)N1CCN(CC(=O)Nc2nc3cc4nc(NC(=O)CN5CCN(C(=O)OCC)CC5)sc4cc3s2)CC1.Cl.Cl
Rattus norvegicus [1]
  Inhibition: 17%
Rattus norvegicus [2]
  inhibition in vivo at 50 mg/kg: 26%
Rattus norvegicus [3]
  Activity: -17%
Rattus norvegicus [4]
  inhibition in vivo at 50 mg/kg: 60%

## O=C(CN1CCCC(CO)C1)Nc1nc2cc3nc(NC(=O)CN4CCCC(CO)C4)sc3cc2s1 (centres undefined)
Rattus norvegicus [1]
  Inhibition: 16%
Rattus norvegicus [2]
  inhibition in vivo at 50 mg/kg: 25%
Rattus norvegicus [3]
  Activity: -4%
Rattus norvegicus [4]
  inhibition in vivo at 50 mg/kg: 47%

## O=C(CN1CCCCCC1)Nc1nc2cc3nc(NC(=O)CN4CCCCCC4)sc3cc2s1
Rattus norvegicus [1]
  Inhibition: 0%
Rattus norvegicus [2]
  inhibition in vivo at 50 mg/kg: 26%
Rattus norvegicus [4]
  inhibition in vivo at 50 mg/kg: 27%

## CCN(CC)CC(=O)Nc1nc2cc3nc(NC(=O)CN(CC)CC)sc3c(N)c2s1
Rattus norvegicus [1]
  Inhibition: 53%
Rattus norvegicus [2]
  inhibition in vivo at 50 mg/kg: 26%
Rattus norvegicus [3]
  Activity: -35%
Rattus norvegicus [4]
  inhibition in vivo at 50 mg/kg: 38%

## CN1CCN(CC(=O)Nc2nc3cc4nc(NC(=O)CN5CCN(C)CC5)sc4cc3s2)CC1
Rattus norvegicus [1]
  Inhibition: 28%
Rattus norvegicus [2]
  inhibition in vivo at 50 mg/kg: 0%
Rattus norvegicus [3]
  Activity: -25%
Rattus norvegicus [4]
  inhibition in vivo at 50 mg/kg: 0%

## CCN(CC)CC(=O)Nc1nc2cc3nc(NC(=O)CN(CC)CC)sc3c(C)c2s1.Cl.Cl
Rattus norvegicus [1]
  Inhibition: 8%
Rattus norvegicus [2]
  inhibition in vivo at 50 mg/kg: 59%
Rattus norvegicus [3]
  Activity: -37%
Rattus norvegicus [4]
  inhibition in vivo at 50 mg/kg: 100%

## COc1cc2nc(N)sc2c2nc(N)sc12
Rattus norvegicus [1]
  Inhibition: 43%
Rattus norvegicus [2]
  inhibition in vivo at 50 mg/kg: 34%
Rattus norvegicus [3]
  Activity: -29%
Rattus norvegicus [4]
  inhibition in vivo at 50 mg/kg: 35%

## O=C(CNC1CCCC1)Nc1nc2cc3nc(NC(=O)CNC4CCCC4)sc3cc2s1
Rattus norvegicus [1]
  Inhibition: 13%
Rattus norvegicus [2]
  inhibition in vivo at 50 mg/kg: 43%
Rattus norvegicus [3]
  Activity: 10%
Rattus norvegicus [4]
  inhibition in vivo at 50 mg/kg: 70%

## CCN(CC)CC(=O)N(CC)c1nc2cc3nc(N(CC)C(=O)CN(CC)CC)sc3c(Br)c2s1
Rattus norvegicus [1]
  Inhibition: 16%
Rattus norvegicus [2]
  inhibition in vivo at 50 mg/kg: 0%
Rattus norvegicus [3]
  Activity: -16%
Rattus norvegicus [4]
  inhibition in vivo at 50 mg/kg: 0%

## CCN(CC)CC(=O)N(CC)c1nc2cc3nc(N(CC)C(=O)CN(CC)CC)sc3cc2s1
Rattus norvegicus [1]
  Inhibition: 18%
Rattus norvegicus [2]
  inhibition in vivo at 50 mg/kg: 14%
Rattus norvegicus [3]
  Activity: -4%
Rattus norvegicus [4]
  inhibition in vivo at 50 mg/kg: 0%

## Cc1c2nc(N)sc2c(C(=O)[O-])c2sc(N)nc12.[Na+]
Rattus norvegicus [1]
  Inhibition: 22%
Rattus norvegicus [2]
  inhibition in vivo at 50 mg/kg: 7%
Rattus norvegicus [3]
  Activity: -15%
Rattus norvegicus [4]
  inhibition in vivo at 50 mg/kg: 0%

## O=C(CN1CCN(CCO)CC1)Nc1nc2cc3nc(NC(=O)CN4CCN(CCO)CC4)sc3cc2s1
Rattus norvegicus [1]
  Inhibition: 24%
Rattus norvegicus [2]
  inhibition in vivo at 50 mg/kg: 16%
Rattus norvegicus [3]
  Activity: 0%
Rattus norvegicus [4]
  inhibition in vivo at 50 mg/kg: 72%

## CC1CC(C)CN(CC(=O)Nc2nc3cc4nc(NC(=O)CN5CC(C)CC(C)C5)sc4cc3s2)C1 (centres undefined)
Rattus norvegicus [1]
  Inhibition: 15%
Rattus norvegicus [2]
  inhibition in vivo at 50 mg/kg: 29%
Rattus norvegicus [3]
  Activity: -3%
Rattus norvegicus [4]
  inhibition in vivo at 50 mg/kg: 11%

## CC1CCN(CC(=O)Nc2nc3cc4nc(NC(=O)CN5CCC(C)CC5)sc4cc3s2)CC1
Rattus norvegicus [1]
  Inhibition: 20%
Rattus norvegicus [2]
  inhibition in vivo at 50 mg/kg: 70%
Rattus norvegicus [3]
  Activity: -26%
Rattus norvegicus [4]
  inhibition in vivo at 50 mg/kg: 100%

## CC(C)N(CC(=O)Nc1nc2cc3nc(NC(=O)CN(C(C)C)C(C)C)sc3cc2s1)C(C)C
Rattus norvegicus [1]
  Inhibition: 0%
Rattus norvegicus [2]
  inhibition in vivo at 50 mg/kg: 0%
Rattus norvegicus [3]
  Activity: -5%
Rattus norvegicus [4]
  inhibition in vivo at 50 mg/kg: 0%

## O=C(CN1CCN(c2ccccc2)CC1)Nc1nc2cc3nc(NC(=O)CN4CCN(c5ccccc5)CC4)sc3cc2s1
Rattus norvegicus [1]
  Inhibition: 0%
Rattus norvegicus [2]
  inhibition in vivo at 50 mg/kg: 40%
Rattus norvegicus [3]
  Activity: 1%
Rattus norvegicus [4]
  inhibition in vivo at 50 mg/kg: 56%

## O=C(CN1CCN(c2ccc(Cl)cc2)CC1)Nc1nc2cc3nc(NC(=O)CN4CCN(c5ccc(Cl)cc5)CC4)sc3cc2s1
Rattus norvegicus [1]
  Inhibition: 12%
Rattus norvegicus [2]
  inhibition in vivo at 50 mg/kg: 21%
Rattus norvegicus [4]
  inhibition in vivo at 50 mg/kg: 41%

Source: ChEMBL document CHEMBL1125290, “Bis basic substituted diaminobenzobisthiazoles as potential antiarthritic agents” (1992)
